≈ marks a conversion by molar mass, not a printed value.
What was measured:
Assay type in all cases: functional
Enterococcus faecalis = test: Antibacterial activity against Enterococcus faecalis ATCC 29212
In short: (§1)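 MICs determined by agar dilution.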

Staphylococcus aureus [1] = test: Antibacterial activity against Staphylococcus aureus UBMS 90-3; in short: as §1
Escherichia coli [2] = test: Antibacterial activity against Escherichia coli UBMS 88-1 carrying tetB-resistant determinant
In short: (§2)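 Antibacterial activity determined by agar dilution.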

Escherichia coli [3] = test: Antibacterial activity against Escherichia coli UBMS 89-1 carrying tetM-resistant determinant; in short: as §2
Staphylococcus aureus [4] = test: Antibacterial activity against Staphylococcus aureus Smith; in short: as §1
Escherichia coli [5] = test: Antibacterial activity against Minocycline sensitive Escherichia coli 88-2; in short: as §1
Staphylococcus aureus [6] = test: Antibacterial activity against Staphylococcus aureus UBMS 90-2 carrying tetM-resistant determinant; in short: as §2
Escherichia coli [7] = test: Antibacterial activity against Minocylcine sensitive Escherichia coli 89-2; in short: as §1
Staphylococcus aureus [8] = test: Antibacterial activity against Staphylococcus aureus UBMS 90-1 carrying tetM-resistant determinant; in short: as §2
Staphylococcus aureus [9] = test: Antibacterial activity against Staphylococcus aureus UBMS 88-7 carrying the tetK-resistant determinant; in short: as §2
Escherichia coli [10] = test: Antibacterial activity against Escherichia coli UBMS 90-4 carrying tetM-resistant determinant; in short: as §2
Escherichia coli [11] = test: Antibacterial activity against Minocycline sensitive Escherichia coli 90-5; in short: as §2

Row | SMILES | MIC (Enterococcus faecalis) | MIC (Staphylococcus aureus [1]) | MIC (Escherichia coli [2]) | MIC (Escherichia coli [3]) | MIC (Staphylococcus aureus [4]) | MIC (Escherichia coli [5]) | MIC (Staphylococcus aureus [6]) | MIC (Escherichia coli [7]) | MIC (Staphylococcus aureus [8]) | MIC (Staphylococcus aureus [9]) | MIC (Escherichia coli [10]) | MIC (Escherichia coli [11])
1 | CN(C)c1cc(NC(=O)c2cccc(C(F)(F)F)c2)c(O)c2c1CC1CC3[C@H](N(C)C)C(=O)C(C(N)=O)=C(O)[C@@]3(O)C(=O)C1=C2O (some centres undefined) | 1 µg/mL (≈ 1.55 µM) | 0.5 µg/mL (≈ 0.776 µM) | > 32 µg/mL | > 32 µg/mL | 1 µg/mL (≈ 1.55 µM) | > 32 µg/mL | 1 µg/mL (≈ 1.55 µM) | > 32 µg/mL | 1 µg/mL (≈ 1.55 µM) | 1 µg/mL (≈ 1.55 µM) |  | 
2 | CN(C)c1cc(NC(=O)CNC2CCCC2)c(O)c2c1CC1CC3[C@H](N(C)C)C(=O)C(C(N)=O)=C(O)[C@@]3(O)C(=O)C1=C2O (some centres undefined) | 0.12 µg/mL (≈ 0.201 µM) | 0.12 µg/mL (≈ 0.201 µM) | 0.25 µg/mL (≈ 0.418 µM) |  | 0.25 µg/mL (≈ 0.418 µM) |  |  |  | 0.25 µg/mL (≈ 0.418 µM) | 2 µg/mL (≈ 3.35 µM) | 0.25 µg/mL (≈ 0.418 µM) | 0.25 µg/mL (≈ 0.418 µM)
3 | CN(C)c1cc(NC(=O)c2ccccc2)c(O)c2c1CC1CC3[C@H](N(C)C)C(=O)C(C(N)=O)=C(O)[C@@]3(O)C(=O)C1=C2O (some centres undefined) | 4 µg/mL (≈ 6.94 µM) | 1 µg/mL (≈ 1.73 µM) | > 32 µg/mL |  | 1 µg/mL (≈ 1.73 µM) | > 32 µg/mL | 4 µg/mL (≈ 6.94 µM) | > 32 µg/mL | 4 µg/mL (≈ 6.94 µM) | 8 µg/mL (≈ 13.9 µM) |  | 
4 | CN(C)c1cc(NC(=O)CNC(C)(C)C)c(O)c2c1C[C@H]1C[C@H]3[C@H](N(C)C)C(O)=C(C(N)=O)C(=O)[C@@]3(O)C(O)=C1C2=O [TIGECYCLINE] | 0.12 µg/mL (≈ 0.205 µM) | 0.25 µg/mL (≈ 0.427 µM) | 0.5 µg/mL (≈ 0.854 µM) |  | 0.25 µg/mL (≈ 0.427 µM) |  |  |  | 0.12 µg/mL (≈ 0.205 µM) | 0.5 µg/mL (≈ 0.854 µM) | 0.12 µg/mL (≈ 0.205 µM) | 0.25 µg/mL (≈ 0.427 µM)
5 | CN(C)CCCC(=O)Nc1cc(N(C)C)c2c(c1O)C(=O)C1=C(O)[C@]3(O)C(O)=C(C(N)=O)C(=O)[C@@H](N(C)C)C3CC1C2 (some centres undefined) | 4 µg/mL (≈ 6.83 µM) | 2 µg/mL (≈ 3.41 µM) | > 32 µg/mL |  | 2 µg/mL (≈ 3.41 µM) |  | 4 µg/mL (≈ 6.83 µM) |  | 8 µg/mL (≈ 13.7 µM) | 16 µg/mL (≈ 27.3 µM) | 16 µg/mL (≈ 27.3 µM) | 16 µg/mL (≈ 27.3 µM)
6 | Cc1ccccc1C(=O)Nc1cc(N(C)C)c2c(c1O)C(O)=C1C(=O)[C@]3(O)C(O)=C(C(N)=O)C(=O)[C@@H](N(C)C)C3CC1C2 (some centres undefined) | 2 µg/mL (≈ 3.39 µM) | 1 µg/mL (≈ 1.69 µM) | 2 µg/mL (≈ 3.39 µM) |  | 1 µg/mL (≈ 1.69 µM) | > 32 µg/mL | 2 µg/mL (≈ 3.39 µM) | > 32 µg/mL | 8 µg/mL (≈ 13.5 µM) | 4 µg/mL (≈ 6.77 µM) |  | 
7 | CN(C)c1cc(NC(=O)CO)c(O)c2c1CC1CC3[C@H](N(C)C)C(=O)C(C(N)=O)=C(O)[C@@]3(O)C(=O)C1=C2O (some centres undefined) | 32 µg/mL (≈ 60.3 µM) | 1 µg/mL (≈ 1.88 µM) | > 32 µg/mL |  | 0.5 µg/mL (≈ 0.942 µM) |  | 2 µg/mL (≈ 3.77 µM) |  | 4 µg/mL (≈ 7.54 µM) | > 32 µg/mL | > 32 µg/mL | > 32 µg/mL
8 | CN(C)c1cc(NS(=O)(=O)c2cccs2)c(O)c2c1CC1CC3[C@H](N(C)C)C(=O)C(C(N)=O)=C(O)[C@@]3(O)C(=O)C1=C2O (some centres undefined) | 0.25 µg/mL (≈ 0.404 µM) | 0.25 µg/mL (≈ 0.404 µM) | 32 µg/mL (≈ 51.7 µM) |  | 0.03 µg/mL (≈ 0.0485 µM) | 8 µg/mL (≈ 12.9 µM) | 0.25 µg/mL (≈ 0.404 µM) | 16 µg/mL (≈ 25.9 µM) | 1 µg/mL (≈ 1.62 µM) | 2 µg/mL (≈ 3.23 µM) |  | 
9 | CC(=O)Nc1nc(C)c(S(=O)(=O)Nc2cc(N(C)C)c3c(c2O)C(O)=C2C(=O)[C@]4(O)C(O)=C(C(N)=O)C(=O)[C@@H](N(C)C)C4CC2C3)s1 (some centres undefined) | 1 µg/mL (≈ 1.45 µM) | 2 µg/mL (≈ 2.9 µM) | > 32 µg/mL | 32 µg/mL (≈ 46.3 µM) | 2 µg/mL (≈ 2.9 µM) | > 32 µg/mL | 4 µg/mL (≈ 5.79 µM) | > 32 µg/mL | 32 µg/mL (≈ 46.3 µM) | 32 µg/mL (≈ 46.3 µM) |  | 
10 | CN(C)c1cc(NS(=O)(=O)c2ccccc2)c(O)c2c1CC1CC3[C@H](N(C)C)C(=O)C(C(N)=O)=C(O)[C@@]3(O)C(=O)C1=C2O (some centres undefined) | 0.06 µg/mL (≈ 0.0979 µM) | 4 µg/mL (≈ 6.53 µM) | 16 µg/mL (≈ 26.1 µM) |  | 4 µg/mL (≈ 6.53 µM) | 8 µg/mL (≈ 13.1 µM) | 0.06 µg/mL (≈ 0.0979 µM) | 16 µg/mL (≈ 26.1 µM) | 4 µg/mL (≈ 6.53 µM) | 4 µg/mL (≈ 6.53 µM) |  | 
11 | CN(C)c1cc(NC(=O)CCC2CCCC2)c(O)c2c1CC1CC3[C@H](N(C)C)C(=O)C(C(N)=O)=C(O)[C@@]3(O)C(=O)C1=C2O (some centres undefined) | 8 µg/mL (≈ 13.4 µM) | 4 µg/mL (≈ 6.7 µM) | > 128 µg/mL |  | 4 µg/mL (≈ 6.7 µM) |  | 8 µg/mL (≈ 13.4 µM) |  | 8 µg/mL (≈ 13.4 µM) | 8 µg/mL (≈ 13.4 µM) | > 128 µg/mL | > 128 µg/mL
12 | CN(C)c1ccc(C(=O)Nc2cc(N(C)C)c3c(c2O)C(O)=C2C(=O)[C@]4(O)C(O)=C(C(N)=O)C(=O)[C@@H](N(C)C)C4CC2C3)cc1 (some centres undefined) | 8 µg/mL (≈ 12.9 µM) | 8 µg/mL (≈ 12.9 µM) | > 32 µg/mL | > 32 µg/mL | 4 µg/mL (≈ 6.45 µM) | > 32 µg/mL | 8 µg/mL (≈ 12.9 µM) | > 32 µg/mL | 16 µg/mL (≈ 25.8 µM) | 16 µg/mL (≈ 25.8 µM) |  | 
13 | CN(C)c1cc(NC(=O)c2cccs2)c(O)c2c1CC1CC3[C@H](N(C)C)C(=O)C(C(N)=O)=C(O)[C@@]3(O)C(=O)C1=C2O (some centres undefined) | 8 µg/mL (≈ 13.7 µM) | 2 µg/mL (≈ 3.43 µM) | > 32 µg/mL | > 32 µg/mL | 2 µg/mL (≈ 3.43 µM) | > 32 µg/mL | 4 µg/mL (≈ 6.87 µM) | > 32 µg/mL | 4 µg/mL (≈ 6.87 µM) | 32 µg/mL (≈ 54.9 µM) |  | 
14 | CN(C)CC(=O)Nc1cc(N(C)C)c2c(c1O)C(=O)C1=C(O)[C@]3(O)C(O)=C(C(N)=O)C(=O)[C@@H](N(C)C)C3CC1C2 (some centres undefined) | 0.06 µg/mL (≈ 0.108 µM) | 0.06 µg/mL (≈ 0.108 µM) | 0.25 µg/mL (≈ 0.448 µM) |  | 0.06 µg/mL (≈ 0.108 µM) |  |  |  | 0.12 µg/mL (≈ 0.215 µM) | 0.5 µg/mL (≈ 0.897 µM) | 0.25 µg/mL (≈ 0.448 µM) | 0.12 µg/mL (≈ 0.215 µM)
15 | CN(C)c1cc(NC(=O)c2ccccc2F)c(O)c2c1CC1CC3[C@H](N(C)C)C(=O)C(C(N)=O)=C(O)[C@@]3(O)C(=O)C1=C2O (some centres undefined) | 4 µg/mL (≈ 6.73 µM) | 1 µg/mL (≈ 1.68 µM) | > 32 µg/mL |  | 1 µg/mL (≈ 1.68 µM) | > 32 µg/mL | 2 µg/mL (≈ 3.36 µM) | > 32 µg/mL | 4 µg/mL (≈ 6.73 µM) | 8 µg/mL (≈ 13.5 µM) |  | 
16 | CN(C)c1cc(NS(C)(=O)=O)c(O)c2c1CC1CC3[C@H](N(C)C)C(=O)C(C(N)=O)=C(O)[C@@]3(O)C(=O)C1=C2O (some centres undefined) | 0.06 µg/mL (≈ 0.109 µM) | 0.12 µg/mL (≈ 0.218 µM) | 8 µg/mL (≈ 14.5 µM) |  | 0.12 µg/mL (≈ 0.218 µM) | 2 µg/mL (≈ 3.63 µM) | 0.06 µg/mL (≈ 0.109 µM) | 2 µg/mL (≈ 3.63 µM) | 0.25 µg/mL (≈ 0.454 µM) | 8 µg/mL (≈ 14.5 µM) |  | 
17 | CN(C)c1cc(NS(=O)(=O)c2ccc(Cl)cc2)c(O)c2c1CC1CC3[C@H](N(C)C)C(=O)C(C(N)=O)=C(O)[C@@]3(O)C(=O)C1=C2O (some centres undefined) | 0.06 µg/mL (≈ 0.0927 µM) | 0.12 µg/mL (≈ 0.185 µM) | > 32 µg/mL |  | 0.12 µg/mL (≈ 0.185 µM) | > 32 µg/mL | 0.12 µg/mL (≈ 0.185 µM) | > 32 µg/mL | 0.25 µg/mL (≈ 0.386 µM) | 1 µg/mL (≈ 1.55 µM) |  | 
18 | CN(C)c1ccc(O)c2c1C[C@H]1C[C@H]3[C@H](N(C)C)C(O)=C(C(N)=O)C(=O)[C@@]3(O)C(O)=C1C2=O [MINOCYCLINE] | 2 µg/mL (≈ 4.37 µM) | 0.03 µg/mL (≈ 0.0656 µM) | 16 µg/mL (≈ 35 µM) | > 32 µg/mL | 0.06 µg/mL (≈ 0.131 µM) | 0.25 µg/mL (≈ 0.546 µM) | 2 µg/mL (≈ 4.37 µM) | 2 µg/mL (≈ 4.37 µM) | 8 µg/mL (≈ 17.5 µM) | 0.25 µg/mL (≈ 0.546 µM) |  | 

Source: ChEMBL document CHEMBL1147771, “Synthesis and antibacterial activity of 9-substituted minocycline derivatives” (2006)
